Measured values: ChEMBL document CHEMBL1240430, “Design & synthesis of 2-(substituted aryloxy)-5-(substituted benzylidene)-3-phenyl-2,5-dihydro-1H-[1,2,4] triazin-6-one as potential anticonvulsant agents” (Eur J Med Chem, 2010)
Activity calls are given as the source filed them. The calls are words filed in the database; no cut-off is given here.

Assays:
Mus musculus [1] = assay: Anticonvulsant activity in ip dosed albino mouse assessed as protection against MES-induced seizures after 4 hrs; type: functional
How it was run: (§1)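 Male albino mice (20-25 g) given test compounds i.p., suspended in 30% PEG 200, at 0.01 ml/g body weight, at 30, 100 and 300 mg/kg to 1–6 animals. Seizure protection checked 0.5 h and 4 h after dosing. Value is the minimal dose protecting 50% or more of animals.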

[2] = Neurotoxicity against ip dosed albino mouse assessed as inability of animal to maintain equilibrium on rod for 1 min after 4 hrs by rotarod test; settings: in vivo
[3] = Neurotoxicity against ip dosed albino mouse assessed as inability of animal to maintain equilibrium on rod for 1 min after 0.5 hrs by rotarod test; settings: in vivo
Mus musculus [4] = assay: Anticonvulsant activity in ip dosed albino mouse assessed as protection against scPTZ-induced seizures after 0.5 hrs; type: functional; how it was run: as §1
Mus musculus [5] = assay: Anticonvulsant activity in ip dosed albino mouse assessed as protection against MES-induced seizures after 0.5 hrs; type: functional; how it was run: as §1
Mus musculus [6] = assay: Anticonvulsant activity in ip dosed albino mouse assessed as protection against scPTZ-induced seizures after 4 hrs; type: functional; how it was run: as §1
Mus musculus [7] = assay: Reduction of immobility time in albino Swiss mouse at 100 mg/kg, ip pretreated for 1 hrs by forced swimming test; type: functional; settings: route intraperitoneal

Compound	ED50 (Mus musculus [1])	TD50 at 4 h [2] [mg/kg]	TD50 at 0.5 h [3] [mg/kg]	ED50 (Mus musculus [4]) [mg/kg]	ED50 (Mus musculus [5]) [mg/kg]	ED50 (Mus musculus [6])	Time (Mus musculus [7]) [s]
Cc1ccc(/C=C2/N=C(c3ccccc3)N(C(=O)Cc3ccc(Cl)cc3)NC2=O)cc1	300 mg/kg	300	300	100	100	300 mg/kg	–
O=C1NN(C(=O)c2ccccc2Cl)C(c2ccccc2)=N/C1=C/c1ccccc1Cl	30 mg/kg	300	300	30	30	100 mg/kg	148.17
COc1ccc(/C=C2/N=C(c3ccccc3)N(C(=O)c3ccc(Cl)cc3)NC2=O)cc1	inactive	300	300	100	100	300 mg/kg	–
O=C1NC(=O)C(c2ccccc2)(c2ccccc2)N1 [PHENYTOIN]	30 mg/kg	–	–	–	30	–	–
CCCC(CCC)C(=O)[O-].[Na+] [VALPROATE SODIUM]	–	–	–	300	–	inactive	–
O=C1NN(C(=O)c2ccc(F)cc2)C(c2ccccc2)=N/C1=C/c1ccc(O)cc1	inactive	–	–	300	300	inactive	–
Cc1ccc(C(=O)N2NC(=O)/C(=C\c3ccc(O)cc3)N=C2c2ccccc2)cc1	100 mg/kg	–	–	100	30	300 mg/kg	147.33
NC(=O)N1c2ccccc2C=Cc2ccccc21 [CARBAMAZEPINE]	–	–	–	–	–	–	169
Cc1ccc(/C=C2/N=C(c3ccccc3)N(C(=O)COc3ccccc3)NC2=O)cc1	300 mg/kg	–	–	300	300	inactive	–
COc1ccc(/C=C2/N=C(c3ccccc3)N(C(=O)c3ccc(C)cc3)NC2=O)cc1	100 mg/kg	300	300	30	100	30 mg/kg	151.5
Cc1ccc(/C=C2/N=C(c3ccccc3)N(C(=O)c3ccc(C)cc3)NC2=O)cc1	100 mg/kg	–	300	30	100	30 mg/kg	145.83
Cc1ccc(/C=C2/N=C(c3ccccc3)N(C(=O)c3ccc(Cl)cc3)NC2=O)cc1	300 mg/kg	–	–	100	100	100 mg/kg	–
O=C1NN(C(=O)c2ccc(Cl)cc2)C(c2ccccc2)=N/C1=C/c1ccccc1	300 mg/kg	300	300	100	100	300 mg/kg	–
